T cruzi repl = inhibitors of intracellular T. cruzi growth, primary screen, luminescence, NIH3T3 host cells. T. cruzi beta-gal in NIH3T3, 90 h. AID 1885, 2009. inhibition, % (no concentration beside the values). hit rate 1.4% among 300,000;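 active = mean inhibition across valid replicates above about 55%, limit read from the data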;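 also: signal also drops with host cell toxicity which is not excluded here; higher percent means less beta-gal luminescence so fewer parasites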
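compound dosing = single 50 nL compound addition per well in DMSO | material = NIH/3T3 host cells with β-galactosidase reporter T. cruzi | input = 5,000 host fibroblasts per well | timing = ≥90 h infection period, 3 h prior cell attachment | read-out basis = percent inhibition of parasite-derived β-gal signal | detection = GalScreen β-gal luminescence, detergent lysis, 60 min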
L major viab = Leishmania major promastigote growth inhibition, primary screen; inhibition, % at 10 µM; Leishmania major promastigotes, resazurin fluorescence viability; hit rate 9% among 200,000; in the data active = inhibition above about 50%;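 also: promastigotes grown with compound for 44 hours at 28 °C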
HSF-1 act = HSF-1 activators, primary screen, NIH3T3-HGL cells, MG132 stress, luminescence, single point. NIH3T3-HGL HSF-1 luciferase reporter, 8 h; 100% = twice DMSO control signal. activation, % at 9 µM. hit rate 1.7% among 300,000. AID 504408, 2011;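 active = mean replicate activation of at least 50% with a set share of replicates each reaching 50%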
HSF1 inh = HSF1 inhibitors in luciferase reporter cells, primary screen, cell-based, NIH3T3, luminescence; hit rate 0.77% among 300,000; NIH3T3-HGL HSE-luciferase, MG132-induced, luminescence 8 h; stronger effect = lower value; activity change, negative = inhibition, % at 7.5 µM (by protocol);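 active = more than half of replicate wells show activity change below -50%, luminescence cut by over half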;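 also: luciferase reports HSF-1 transcriptional activity via heat shock element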
Hsp70 activator = Hsp70 transcriptional activators, primary screen, cell-based, HeLa, Hsp70 promoter luciferase, luminescence, 10 µM. HeLa Hsp70 promoter luciferase reporter; scaled: vehicle 0, proteasome-inhibitor control 100%. activation, % at 10 µM. hit rate 0.04% among 200,000. AID 1203, 2008;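 active = activation above the mean across all tested compounds plus 3 SD, cutoff set per campaign, cut at about 5.5% in these data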
Large screens that a line does not name were inactive. Shown is part of a subset that was picked to be rich in hits.

NS(=O)(=O)c1ccc(N/N=C/c2ccccc2C(=O)O)c([N+](=O)[O-])c1	HSF-1 act 60.5
CCCn1c(N)c(C(=O)CSc2nc3ccccc3c(=O)n2Cc2ccccc2)c(=O)[nH]c1=O	HSF1 inh -84
Cc1ccc2oc(=O)c3cnn(CC(=O)NC4CCN(Cc5ccccc5)CC4)c3c2c1	T cruzi repl 57
Cc1nc(-c2ccncc2)sc1C(=O)Nc1ccc(Br)cc1	none
Cc1cc(=O)n(Cc2ccccc2)c(O)c1C#N	none (no result: L major viab, Hsp70 activator)
CCCCOc1ccc(C(=O)N2CCN(CC(=O)Nc3ccc(C)cc3)CC2)cc1OC	none (no result: L major viab, Hsp70 activator)
Cn1c(=O)c2sccc2n2c(CCCC(=O)Nc3ccc(F)cc3F)nnc12	none (no result: L major viab, Hsp70 activator)
CCn1c(/N=C/c2ccccc2NS(=O)(=O)c2ccc(C)cc2)nc2ccccc21	L major viab 85 (no result: T cruzi repl, HSF-1 act, HSF1 inh)
CC1(CC(=O)N/N=C/c2ccc(-c3cccc(C(F)(F)F)c3)o2)OCCO1	none
O=[N+]([O-])c1cccnc1Sc1n[nH]c(-c2ccc(Cl)cc2)n1	none (no result: L major viab, Hsp70 activator)
Cc1ccc2c(c1)cc(CN(Cc1cccs1)C(=O)c1ccco1)c1nnnn12	none
N=C1SCC(=O)N1c1nc(-c2ccccc2)cs1	none
CCn1c(CNC(=O)c2ccco2)nnc1SCC(=O)Nc1cc(F)ccc1C	none (no result: L major viab, Hsp70 activator)
C=CCNC(=S)N/N=C1\CCS(=O)(=O)c2ccccc21	none (no result: L major viab, Hsp70 activator)
O=C(Nc1ccccc1)c1ccc(NC(=O)C2CC2)cc1	HSF-1 act 54 (no result: L major viab, Hsp70 activator)
COc1ccc(OCc2cccc(C(=O)Nn3cc([N+](=O)[O-])cn3)c2)cc1	HSF1 inh -54
COc1ccc(CNC(=O)N2CCN(c3ccccc3)CC2)cc1	none (no result: L major viab, Hsp70 activator)
CN(C)c1cccc(C(=O)Nc2cccc(F)c2)c1	none
Cc1ccccc1C(=O)N/N=C1/SCC(=O)N1Cc1ccccc1	none
O=C(Nc1ccccc1)c1ccc(CSc2ncccn2)cc1	HSF-1 act 87
Oc1ccccc1NCC(O)Cn1ccc2ccccc21 (stereo not given)	none
COc1ccc(N2C(=O)C(=O)/C(=C(/O)c3ccc(C)cc3)C2c2cccnc2)cc1 (stereo not given)	none
COC(=O)c1nn(-c2nc(-c3ccc(OC)c(OC)c3)cc(C(F)(F)F)n2)cc1[N+](=O)[O-]	none
CC(C)C(=O)O/N=C(\N)c1ccc(Oc2ccc(Cl)cc2)c([N+](=O)[O-])c1	none (no result: L major viab, Hsp70 activator)
Cc1ccc(Nc2ccc3nonc3c2[N+](=O)[O-])cc1	none
CC(NCc1ccc(-c2ccccc2)cc1)C(O)c1ccccc1 (stereo not given)	L major viab 99.4
COc1ccc(-c2cc(-c3ccc(O)cc3)nc(N)c2C#N)cc1OC	L major viab 65
Cc1ccc(N2C(=O)NC(NS(=O)(=O)c3ccc(C)cc3)(C(F)(F)F)C2=O)cc1 (stereo not given)	none (no result: L major viab, Hsp70 activator)
COc1cc(C(=O)NC2CCN(Cc3nnnn3Cc3cccs3)CC2)cc(OC)c1OC	HSF1 inh -68
COc1ccc(Cn2c(-c3ccc(C)cc3)nc3c(c(=O)c4ccccc4n3C)c2=O)cc1	L major viab 87.6
CN1CCN(CCCNC(=O)c2ccc(/C=C3/Sc4ccccc4N(Cc4cccc(Cl)c4)C3=O)cc2)CC1	T cruzi repl 58, L major viab 100
O=C(CCS(=O)(=O)c1cccs1)Nc1ccc(C(=O)NC2CCCC2)cc1	none
Cc1ccc(OCC(=O)OCC(=O)c2ccccc2)cc1C	none (no result: L major viab, Hsp70 activator)
CCN1CCN(CCCN(Cc2ccco2)C(=S)Nc2ccc(Cl)c(C)c2)CC1	none
OCCN1CCN(C(=S)Nc2ccc(SC(F)F)cc2)CC1	none
Cc1ccc(NC(=O)CCC(=O)N/N=C/c2ccc([N+](=O)[O-])o2)cc1C	T cruzi repl 61 (no result: L major viab, Hsp70 activator)
O=C(/C=C/c1ccc(OCc2ccccc2)c(OCc2ccccc2)c1)c1cccnc1	L major viab 100
C/C=C/c1ccc(OCCCNCC(C)O)c(OC)c1 (stereo not given)	none
Cc1cccc(-n2cc(-c3ccc([N+](=O)[O-])cc3)[nH]c2=S)c1	HSF-1 act 71
COc1ccc(O)c(/C=N/N2CCCCC2)c1	none (no result: L major viab, Hsp70 activator)
Cc1cccc(N2C(=N)SCC2=O)c1C	L major viab 54, HSF-1 act 77
COc1ccc(/C=C/CN2CCC(CO)(Cc3ccccc3Cl)CC2)cc1	L major viab 95.6

Screening results: PubChem, several laboratories
